Data: ChEMBL document CHEMBL1122838, “GABA agonists. Resolution, absolute stereochemistry, and enantioselectivity of (S)-(+)- and (R)-(-)-dihydromuscimol” (J Med Chem, 1985)
Active and inactive are the calls of the source. The calls are words filed in the database; no cut-off is given here.

How the values were obtained:
GABA transporter [1] = target: T1, GABA transporter (Rattus norvegicus, UniProt P31647+P23978+P31646+P48056); assay type: functional, cell membranes, Brain, Membrane
Felis catus [2] = test: BMC-sensitive inhibitory effect on cat spinal neurons relative to that of GABA was expressed in vivo as relative potency; Greater activity; assay type: functional, organism-based
[3] = target: GABA-A receptor; anion channel; test: In vitro inhibition of [3H]THIP binding to Gamma-aminobutyric acid receptor in rat brain synaptic membranes; assay type: cell membranes, Membrane
Summary of the method: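 Radioligand 0.005 μM [3H]THIP; rat cortical synaptic membranes (0.8–1.2 mg protein) in 0.05 M Tris-citrate pH 7.1, triplicate, 15 min at 4 °C, analogue up to 100 μM. IC50 derived from displacement; three experiments averaged per concentration.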

[4] = target: Gamma-aminobutyric acid receptor subunit gamma-1 (Rattus norvegicus, UniProt P23574); test: In vitro inhibition of [3H]GABA binding to Gamma-aminobutyric acid receptor of rat brain synaptic membranes; assay type: cell membranes, Membrane
[5] = target: GABA-A receptor; anion channel; test: In vitro inhibition of [3H]P4S binding to Gamma-aminobutyric acid receptor of rat brain synaptic membranes; assay type: cell membranes, Membrane
Felis catus [6] = test: BMC-sensitive inhibitory effect on cat spinal neurons relative to that of GABA was expressed in vivo as relative potency; Less activity; assay type: functional, organism-based
Felis catus [7] = test: In vivo BMC-sensitive inhibitory effect on cat spinal neurons relative to that of GABA; Equal activity; assay type: functional, organism-based
GABA transporter [8] = target: T1, GABA transporter; test: In vitro inhibition of GABA uptake in rat brain synaptosomes
[9] = target: GABA-A receptor; anion channel; test: In vitro inhibition of [3H]GABA binding to rat brain synaptic membranes; assay type: cell membranes, Membrane
Summary of the method: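 Rat cerebral cortex synaptic membranes (0.8–1.2 mg protein) incubated in triplicate 15 min at 4 °C in 0.05 M Tris-citrate pH 7.1 with 0.005 μM [3H]GABA and analogue (up to 100 μM). Displacement used to derive IC50; each concentration mean of three experiments.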

Sequence of Gamma-aminobutyric acid receptor subunit gamma-1 (P23574 whole entry): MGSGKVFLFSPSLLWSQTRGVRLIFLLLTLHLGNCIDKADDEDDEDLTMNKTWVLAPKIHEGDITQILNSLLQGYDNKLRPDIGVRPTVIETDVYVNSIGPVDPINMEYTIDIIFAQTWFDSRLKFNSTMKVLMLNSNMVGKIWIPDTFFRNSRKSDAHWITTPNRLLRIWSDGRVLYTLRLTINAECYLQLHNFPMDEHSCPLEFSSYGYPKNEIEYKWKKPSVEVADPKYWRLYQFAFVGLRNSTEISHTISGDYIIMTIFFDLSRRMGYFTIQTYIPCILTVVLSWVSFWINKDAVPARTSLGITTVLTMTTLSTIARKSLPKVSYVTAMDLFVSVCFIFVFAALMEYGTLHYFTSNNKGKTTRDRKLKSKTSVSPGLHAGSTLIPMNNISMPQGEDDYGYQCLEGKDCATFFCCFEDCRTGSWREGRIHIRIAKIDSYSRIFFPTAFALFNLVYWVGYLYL

For `NC[C@@H]1CC(=O)NO1`, the IC50 (GABA transporter [1]) was > 500000 nM, the Relative potency (Felis catus [2]) was “Active” and the IC50 [3] was 3 nM. For the same compound, the IC50 [4] was 4 nM and the IC50 [5] was 8 nM.

Compound `NC[C@@H](O)CC(=O)O` has an IC50 (GABA transporter [1]) of 29000 nM, an IC50 [3] of 200 nM and an IC50 [4] of 400 nM. The Relative potency (Felis catus [6]) was “Partially active” and the IC50 [5] was 900 nM.

`NC[C@H]1CC(O)=NO1` was tested, and the IC50 [3] was 140 nM, the IC50 [4] was 250 nM and the IC50 [5] was 540 nM.

For `NCc1cc(O)no1` [MUSCIMOL], the IC50 (GABA transporter [1]) was 320000 nM and the Relative potency (Felis catus [2]) was “Active”.

`NC[C@H]1CC(=O)NO1` was tested, and the Relative potency (Felis catus [7]) was “Active” and the IC50 (GABA transporter [8]) was 70000 nM.

Compound `NCc1cc(=O)[nH]o1` [MUSCIMOL] has an IC50 [3] of 5 nM, an IC50 [4] of 6 nM and an IC50 [5] of 6 nM.

In the case of `NC[C@H](O)CC(=O)O`, the IC50 [9] is reported as 1000 nM, the IC50 [3] is reported as 300 nM and the Relative potency (Felis catus [6]) is reported as “Partially active”. For the same compound, the IC50 [5] was 1900 nM and the IC50 (GABA transporter [8]) was 67000 nM.

For `NCC1CC(=O)NO1` (racemic), the IC50 (GABA transporter [1]) was 130000 nM, the IC50 [9] was 8 nM and the Relative potency (Felis catus [2]) was “Active”. For the same compound, the IC50 [3] was 5 nM and the IC50 [5] was 18 nM.
